The record followed here is ChEMBL document CHEMBL1126114, “A novel orally active inhibitor of IL-1 generation: synthesis and structure-activity relationships of 3-(4-hydroxy-1-naphthalenyl)-2-propenoic acid derivatives” (J Med Chem, 1992).

Common to all, as to type: functional
One assay is filed under the species Homo sapiens. Description: In vitro inhibitory activity against IL-1 generation by using human monocyte. In short, it runs like this: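 Healthy-donor peripheral mononuclear cells, adhered 1.5 h in RPMI 1640 with 10% heat-inactivated autologous serum. Adherent monocytes then stimulated with LPS 1 μg/mL for 16–18 h in 1% autologous serum with 0.1% ethanol, ± drug. Extra- plus intracellular IL-1 read by LAF assay against a recombinant human IL-1β curve. IC50 by least squares; mean of ≥2 experiments.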

Assay [1] has as its system Rattus norvegicus. Description: In vivo percent inhibition of IL-1 generation in rat CMC-LPS air pouch model at 100 uM concentration (local administration). The essentials: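 Rat air pouch: 10 mL air s.c. into the dorsum, 2% CMC-Na in saline 24 h later, then LPS 5 ng 24 h after CMC. Compound given locally in 5% EtOH-RPMI with 30% autologous serum, 100 μM final in exudate, at 30 min before and just before LPS. Exudate IL-1 (extra- plus intracellular) read by LAF at 4 h. n=5; % inhibition ± SEM.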

The species named for assay [2] is Rattus norvegicus. Briefly: In vitro inhibitory activity against IL-1 generation by using rat exudated macrophages. In short, it runs like this:
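Fisher rat peritoneal exudate cells collected 4 days after i.p. 2.5% glycogen. Cells adhered 1.5 h at 37 °C in 1% normal rat serum. Adherent macrophages stimulated with LPS 1 ng/mL for 4 h ± compound. Intracellular IL-1 read by LAF assay against a recombinant human IL-1α curve. IC50 by least squares; mean of duplicates.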

Assay [3] relates to Rattus norvegicus. Briefly: Compound was evaluated in vivo for the percent inhibition of IL-1 generation in rat CMC-LPS air pouch model at 50 mg/Kg concentration (oral administration). In short, it runs like this: (§1)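 Rat CMC-LPS air pouch: air s.c., 2% CMC-Na 24 h later, LPS 5 ng 24 h after that. Compound given orally in 0.5% methyl cellulose 2 h before LPS. Exudate collected at 4 h; IL-1 (extra- plus intracellular) read by LAF assay against a recombinant human IL-1α curve.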

For assay [4], the system named is Rattus norvegicus. Description: Compound was evaluated in vivo for the percent inhibition of IL-1 generation in rat CMC-LPS air pouch model at 200 mg/Kg concentration (oral administration). In short, it runs like this:
as §1

“And” between values parts separate entries of the source, which are not always exact repeats. Equal values may be shown once. Some results are limits rather than exact numbers.

As for `CCc1cccc2c(O)c(OC)cc(/C=C/C(=O)O)c12`, the values for the IC50 in the assay listed under Homo sapiens and in the assay listed under Rattus norvegicus [2] were 1800 nM and 5500 nM, respectively. The compound further displayed an Inhibition with Rattus norvegicus [1] of 26%.

Regarding `CC/C(=C/c1cc(OC)c(O)c2c(CC)cccc12)C(=O)O`, in the assay on Rattus norvegicus [1], the Inhibition was 90% and 71%. In the assay filed under Rattus norvegicus [2], the half-inhibitory concentration (IC50) amounted to 2100 nM. Further, in the assay on Rattus norvegicus [3], at 50 mg/kg the inhibition in vivo was 43%.

`CCCCCOc1cc(/C=C/C(=O)O)c2cccc(CC)c2c1O`: the IC50 in the assay listed under Homo sapiens came out at 5300 nM; in the assay filed under Rattus norvegicus [2] it was 2500 nM. In the assay on Rattus norvegicus [1], this compound gave an Inhibition of 33%.

For `CCc1ccc2c(/C=C/C(=O)O)cc(OC)c(O)c2c1`, the IC50 worked out at 4000 nM in the assay listed under Homo sapiens and 4100 nM in the assay filed under Rattus norvegicus [2]. Also, the Inhibition in the assay on Rattus norvegicus [1] is <25%.

On to `CCCC/C(=C\C(=O)O)c1cc(OC)c(O)c2c(CC)cccc12`, for which the concentration for half-maximal inhibition (IC50) was 5800 nM in the assay filed under Homo sapiens and > 10000 nM in the assay listed under Rattus norvegicus [2]. In addition, the Inhibition in the assay on Rattus norvegicus [1] was 52%.

As for `CCc1cccc2c(/C=C(\C)C(=O)O)cc(OC)c(O)c12`, in the assay on Rattus norvegicus [1], the Inhibition amounted to 85%. Testing at 200 mg/kg in the assay with Rattus norvegicus [4] gave an inhibition in vivo of 36%.

As for `CCc1cccc2c(/C=C(\Cc3cccs3)C(=O)O)cc(OC)c(O)c12`, the Inhibition in the assay on Rattus norvegicus [1] amounted to 44%. Moreover, the IC50 in the assay filed under Rattus norvegicus [2] came out at 6500 nM.

In turn, `CCCc1cccc2c(/C=C(\C)C(=O)O)cc(OC)c(O)c12` came in with an Inhibition in the assay with Rattus norvegicus [1] of 91%. The compound further displayed an inhibition in vivo at 200 mg/kg in the assay on Rattus norvegicus [4] of 67%. Besides, the inhibition in vivo at 50 mg/kg in the assay on Rattus norvegicus [3] is < 25%.

In the case of `CCc1cccc2c(/C(C)=C\C(=O)O)cc(OC)c(O)c12`, in the assay on Rattus norvegicus [1], the Inhibition is reported as <25%. In the assay listed under Rattus norvegicus [2], the IC50 was > 10000 nM.

Turning to `CCOc1cc(/C=C/C(=O)O)c2cccc(CC)c2c1O`, in the assay with Rattus norvegicus [1], the Inhibition amounted to 75%. Moreover, the half-inhibitory concentration (IC50) in the assay listed under Rattus norvegicus [2] worked out at 1400 nM.

Consider `CCCc1cccc2c(/C=C(/C)C(=O)O)cc(OC)c(O)c12`, for which, in the assay with Rattus norvegicus [1], the Inhibition is 87% and 86%. Further, testing at 50 mg/kg in the assay on Rattus norvegicus [3] gave an inhibition in vivo of 33%.

Regarding `CCCc1cccc2c(/C=C/C(=O)O)cc(OC)c(O)c12`, the values for the half-inhibitory concentration (IC50) in the assay filed under Homo sapiens and in the assay filed under Rattus norvegicus [2] were 2300 nM and < 1000 nM, respectively. This compound came in with an Inhibition in the assay with Rattus norvegicus [1] of 91%. Further, the inhibition in vivo at 200 mg/kg in the assay with Rattus norvegicus [4] was 32%. In the assay on Rattus norvegicus [3], the inhibition in vivo at 50 mg/kg is < 25%.

For the compound `CCCc1cccc2c(/C=C(/CC)C(=O)O)cc(OC)c(O)c12`, the IC50 in the assay listed under Homo sapiens and in the assay listed under Rattus norvegicus [2] was < 1000 nM in each case. Further, the Inhibition in the assay with Rattus norvegicus [1] was 90% and 78%. The compound also yielded an inhibition in vivo at 50 mg/kg with Rattus norvegicus [3] of 47%.

In the case of `CCc1cccc2c(/C(C)=C/C(=O)O)cc(OC)c(O)c12`, the Inhibition in the assay with Rattus norvegicus [1] is given as <25%. In the assay filed under Rattus norvegicus [2], the IC50 is > 10000 nM.

Regarding `CCc1cccc2c(/C=C/C(=O)O)cc(OCc3ccccc3)c(O)c12`, the figures for the IC50 in the assay listed under Homo sapiens and in the assay filed under Rattus norvegicus [2] were 6700 nM and 1900 nM, respectively. In addition, in the assay with Rattus norvegicus [1], the Inhibition is 39%.

In the case of `CCc1cccc2c(/C=C/C(=O)O)cc(OC)c(O)c12`, the concentration for half-maximal inhibition (IC50) in the assay listed under Homo sapiens worked out at 2400 nM; in the assay listed under Rattus norvegicus [2], 1500 nM. The Inhibition in the assay on Rattus norvegicus [1] came to 88%. In the assay with Rattus norvegicus [4], the inhibition in vivo at 200 mg/kg is < 25%.

For `CCCc1cccc2c(/C=C(/Cc3ccccc3)C(=O)O)cc(OC)c(O)c12`, the Inhibition with Rattus norvegicus [1] was 91%. In addition, in the assay with Rattus norvegicus [4], the inhibition in vivo at 200 mg/kg turned out to be 51%. The same compound came in with a half-maximal inhibitory concentration (IC50) in the assay listed under Rattus norvegicus [2] of 1600 nM.

Turning to `COc1cc(/C=C/C(=O)O)c2cccc(C(C)C)c2c1O`, the IC50 in the assay filed under Homo sapiens came out at 1400 nM; in the assay filed under Rattus norvegicus [2] it was 1000 nM. For the same compound, the Inhibition with Rattus norvegicus [1] stood at 73%. For the same compound, the inhibition in vivo at 200 mg/kg in the assay on Rattus norvegicus [4] was < 25%.

Consider `COc1cc(/C=C(\C)C(=O)O)c2cccc(C(C)C)c2c1O`, for which the concentration for half-maximal inhibition (IC50) in the assay listed under Homo sapiens was < 1000 nM; in the assay listed under Rattus norvegicus [2], 1000 nM. For the same compound, the Inhibition in the assay on Rattus norvegicus [1] came to 70%. The inhibition in vivo at 200 mg/kg in the assay with Rattus norvegicus [4] is < 25%.

In the case of `COc1cc(/C=C(/C)C(=O)O)c2cccc(C(C)C)c2c1O`, the 50% inhibitory concentration (IC50) in the assay listed under Homo sapiens turned out to be 2100 nM; in the assay filed under Rattus norvegicus [2] it was 1400 nM. Also, in the assay with Rattus norvegicus [1], the Inhibition is 87% and 79%. This compound came in with an inhibition in vivo at 50 mg/kg in the assay with Rattus norvegicus [3] of 29%.

As to `COc1cc(/C=C/C(=O)O)c2ccccc2c1O`, the 50% inhibitory concentration (IC50) in the assay listed under Homo sapiens turned out to be 1900 nM; in the assay filed under Rattus norvegicus [2], 1400 nM. In addition, the Inhibition with Rattus norvegicus [1] is <25%.

The compound `CCc1cccc2c(/C=C(\Cc3ccccc3)C(=O)O)cc(OC)c(O)c12` came in with an Inhibition in the assay with Rattus norvegicus [1] of 79%. In addition, the inhibition in vivo at 200 mg/kg in the assay on Rattus norvegicus [4] was < 25%. Also, in the assay listed under Rattus norvegicus [2], half-maximal inhibition (IC50) required 2300 nM.

For `CCc1ccc2c(O)c(OC)cc(/C=C/C(=O)O)c2c1`, the figures for the IC50 in the assay listed under Homo sapiens and in the assay listed under Rattus norvegicus [2] were 3900 nM and 4000 nM, respectively. In addition, in the assay on Rattus norvegicus [1], the Inhibition was <25%.

Regarding `COCCCc1cccc2c(/C=C/C(=O)O)cc(OC)c(O)c12`, the Inhibition with Rattus norvegicus [1] is <25%. The compound also had an IC50 in the assay filed under Rattus norvegicus [2] of 6300 nM.

For `CCc1c(OC)c(O)c2ccccc2c1/C=C/C(=O)O`, the IC50 in the assay filed under Homo sapiens and in the assay listed under Rattus norvegicus [2] was > 10000 nM in each case. Further, in the assay with Rattus norvegicus [1], the Inhibition is on record as <25%.

Regarding `CCc1c(OC)c(O)c2c(CC)cccc2c1/C=C/C(=O)O`, in the assay listed under Homo sapiens, the IC50 was > 10000 nM. In addition, the Inhibition in the assay on Rattus norvegicus [1] was <25%.

Consider `CC/C(=C\c1cc(OC)c(O)c2c(CC)cccc12)C(=O)O`, for which, in the assay on Rattus norvegicus [1], the Inhibition is on record as 72%. For the same compound, the inhibition in vivo at 200 mg/kg in the assay on Rattus norvegicus [4] was found to be 41%. In the assay filed under Rattus norvegicus [2], this compound registered a concentration for half-maximal inhibition (IC50) of 1400 nM.

Compound `CCc1cccc2c(/C=C(/Cc3ccccc3)C(=O)O)cc(OC)c(O)c12` came in with a half-maximal inhibitory concentration (IC50) in the assay filed under Rattus norvegicus [2] of 2100 nM. The inhibition in vivo at 50 mg/kg in the assay with Rattus norvegicus [3] was < 25%.

Turning to `CCCc1cccc2c(/C=C(\CC)C(=O)O)cc(OC)c(O)c12`, the IC50 in the assay listed under Homo sapiens is 3700 nM; in the assay filed under Rattus norvegicus [2], < 1000 nM. The compound also had an Inhibition in the assay with Rattus norvegicus [1] of 91%. In the assay on Rattus norvegicus [4], this compound yielded an inhibition in vivo at 200 mg/kg of 62%.

Turning to `COc1cc(/C=C/C(=O)O)c2cccc(C)c2c1O`, the half-inhibitory concentration (IC50) in the assay listed under Homo sapiens was 2500 nM; in the assay filed under Rattus norvegicus [2] it was < 1000 nM. Further, the Inhibition in the assay with Rattus norvegicus [1] was <25%.

`CCc1cccc2c(/C=C(/C(=O)O)c3ccccc3)cc(OC)c(O)c12` returned an Inhibition in the assay with Rattus norvegicus [1] of 42%. Besides, in the assay on Rattus norvegicus [4], the inhibition in vivo at 200 mg/kg is < 25%. The compound further came in with an IC50 in the assay listed under Rattus norvegicus [2] of 2500 nM.

For `CCc1cccc2c(/C=C/C(=O)O)cc(OCCOC)c(O)c12`, the concentration for half-maximal inhibition (IC50) was > 10000 nM in the assay listed under Homo sapiens and 3500 nM in the assay listed under Rattus norvegicus [2]. For the same compound, the Inhibition in the assay with Rattus norvegicus [1] turned out to be 34%.

What is called IC50 is the concentration at which inhibition is half-maximal. Read a low IC50 as inhibition by little substance. As a reminder, the Inhibition is the change of the read-out against control, counted positive when it falls. Higher therefore signals a response far below the control. One may read the inhibition in vivo as the percentage by which the read-out fell short of the control. Higher therefore signals a strong effect.
